Laboratory results taken from ChEMBL document CHEMBL1811795, “Photolabile ubiquinone analogues for identification and characterization of quinone binding sites in proteins” (Bioorg Med Chem, 2010).
Calls of active or inactive are those of the source. No cut-off for these calls is given here.

Key:
Rhodobacter capsulatus [1] = assay: Activity of Rhodobacter capsulatus NADH-ubiquinone oxidoreductase at 50 uM UV-illuminated compound
In short: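 R. capsulatus membranes incubated with 50 µM previously UV-illuminated azidoquinone, then NADH:O2 reductase (NADH oxidase) activity measured. Runs without additions and with the unmodified quinone were done in parallel.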

Escherichia coli [2] = assay: Activity of Escherichia coli WrbA
In short: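 Purified E. coli WrbA in 20 mM potassium phosphate pH 7.2, room temperature, with 100 µM FMN, 200 µM NADH and 200 µM quinone; NADH oxidation followed at 340 nm; Vmax reported.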

Bacillus subtilis [3] = assay: Inhibition of Bacillus subtilis Succinate-ubiquinone oxidoreductase using AzQ0 as substrate
In short: (§1)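 Succinate:quinone reductase of purified B. subtilis Complex II, read as DCPIP reduction at 600 nm. Conditions: 20 mM succinate, 50 mM potassium phosphate pH 7.4, 1 mM KCN, 0.1 mM EDTA, room temperature, quinone starting the reaction. HQNO added at 10 µM final; percent inhibition recorded.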

Bacillus subtilis [4] = assay: Inhibition of photo labeled detergent solubilized succinate:ubiquinone oxidoreductase activity of respiratory chain in Bacillus subtilis after 5 mins of UV-illumination
In short: (§2)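 Purified Complex II (5 µM, detergent) with 10–75 µM azidoquinone in 50 mM potassium phosphate, 1 mM EDTA, pH 7.4, illuminated on ice with mid-wavelength UV at 7 cm; timed aliquots held dark on ice. SQR activity then measured within 1 h by DCPIP reduction with Q1 as acceptor.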

Bacillus subtilis [5] = assay: Activity of Bacillus subtilis Succinate-ubiquinone oxidoreductase
In short: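 Purified detergent-solubilized B. subtilis Complex II ([…]): succinate-driven DCPIP reduction followed at 600 nm, 20 mM succinate, quinone (50 mM as printed) as primary acceptor, 50 mM potassium phosphate pH 7.4 with 1 mM KCN and 0.1 mM EDTA, room temperature, started by quinone; Vmax reported.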

Rhodobacter capsulatus [6] = assay: Activity of Rhodobacter capsulatus NADH-ubiquinone oxidoreductase
In short: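 R. capsulatus membranes (aerobic, dark, 32 °C growth) assayed for NADH:quinone reductase at 25 °C: 50 mM Tris–Cl pH 8, 10 mM KCl, 5 mM MgCl2, 0.2 µg/mL gramicidin A, 150 µM NADH. Quinone varied 0.2–3 Km; Michaelis–Menten fit of initial rates gives apparent Km and Vmax. NADH oxidation read at 340 nm.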

[7] = Photo stability of the compound assessed as decomposition at 500 uM after 10 mins of UV-illumination; assay type: physicochemical
Bacillus subtilis [8] = assay: Inhibition of photo labeled detergent solubilized succinate:ubiquinone oxidoreductase activity in Bacillus subtilis measured in dark; in short: as §2
Escherichia coli [9] = assay: Inhibition of photo labeled Escherichia coli WrbA activity at 50 uM; conditions: TDE = time-dependent effect
In short: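 WrbA (10 µM) with 50 µM azidoquinone in 20 mM potassium phosphate pH 7.2, on ice, under mid-wavelength UV light at 7 cm; aliquots taken over time and kept dark on ice. Activity then read within 1 h as NADH oxidation at 340 nm with 100 µM FMN, 200 µM NADH and 200 µM quinone.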

Bacillus subtilis [10] = assay: Inhibition of Bacillus subtilis Succinate-ubiquinone oxidoreductase using Q0 as substrate; in short: as §1
Rhodobacter capsulatus [11] = assay: Inhibition of Rhodobacter capsulatus NADH-ubiquinone oxidoreductase using DAzB as substrate
Rhodobacter capsulatus [12] = assay: Inhibition of Rhodobacter capsulatus NADH-ubiquinone oxidoreductase using DMB as substrate
Rhodobacter capsulatus [13] = assay: Inhibition of Rhodobacter capsulatus NADH-ubiquinone oxidoreductase using Q1 as substrate
Rhodobacter capsulatus [14] = assay: Inhibition of Rhodobacter capsulatus NADH-ubiquinone oxidoreductase using AzQ1 as substrate
Rhodobacter capsulatus [15] = assay: Inhibition of Rhodobacter capsulatus NADH-ubiquinone oxidoreductase using Q0 as substrate
Rhodobacter capsulatus [16] = assay: Inhibition of Rhodobacter capsulatus NADH-ubiquinone oxidoreductase using AzQ0 as substrate
Bacillus subtilis [17] = assay: Inhibition of Bacillus subtilis Succinate-ubiquinone oxidoreductase using Q1 as substrate
In short: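 Purified B. subtilis Complex II (from a strain overproducing it, solubilised in dodecylmaltoside), 5 µM, in 50 mM potassium phosphate, 1 mM EDTA, pH 7.4. Illuminated on ice with mid-wavelength UV at 7 cm, with 10–75 µM azidoquinone. Samples held dark on ice, then assayed within 1 h: succinate:Q1 reductase, read as DCPIP reduction at 600 nm, room temperature.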

Rhodobacter capsulatus [18] = assay: Inhibition of NADH:Q1 reductase activity of Rhodobacter capsulatus NADH-ubiquinone oxidoreductase at 20 uM after 5 mins of UV-illumination
In short: (§3)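 R. capsulatus membranes, 1 mg/mL protein in Bis–Tris propane buffer pH 6.8, preincubated 5 min in the dark with about 20 µM azidoquinone. Then illuminated with mid-wavelength UV at 7 cm, 4 °C, in a quartz cuvette. Where stated, 5 µM NADH was added (with KCN) before illumination. NADH:Q1 reductase assayed straight after: 340 nm, 25 °C, Tris–Cl pH 8.0, 5 mM KCN, 100 µM Q1, 150 µM NADH, gramicidin.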

Rhodobacter capsulatus [19] = assay: Inhibition of NADH:Q1 reductase activity of Rhodobacter capsulatus NADH-ubiquinone oxidoreductase at 20 uM after 5 mins of UV-illumination in presence of 5 uM NADH; in short: as §3
Rhodobacter capsulatus [20] = assay: Activity of Rhodobacter capsulatus NADH-ubiquinone oxidoreductase at 50 uM post UV-illuminated compound
Rhodobacter capsulatus [21] = assay: Inhibition of NADH:Q1 reductase activity of Rhodobacter capsulatus NADH-ubiquinone oxidoreductase at 20 uM; conditions: TDE = time-dependent effect
In short: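 Membranes in Buffer A (50 mM Bis–Tris propane pH 6.8, 20 mM KCl, 10 mM MgCl2) at 1 mg/mL protein, preincubated 5 min dark with ~20 µM azidoquinone, UV-illuminated up to 10 min at 7 cm, 4 °C. NADH:Q1 reductase then read at 340 nm, 25 °C, pH 8.0 Tris–Cl with 5 mM KCN, 100 µM Q1, 150 µM NADH.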

Rhodobacter capsulatus [22] = assay: Inhibition of NADH:ferricyanide reductase activity of Rhodobacter capsulatus NADH-ubiquinone oxidoreductase at 20 uM after 20 mins of UV-illumination

`COC1=C(OC)C(=O)C(N=[N+]=[N-])=C(C)C1=O` gave an inhibition (Rhodobacter capsulatus [1]) of 20%, a Vmax (microM/min/mg) (Escherichia coli [2]) of 724 and an Imax (Bacillus subtilis [3]) of 89%. For the same compound, the inhibition (Bacillus subtilis [4]) was “Active”, the Vmax (microM/min/mg) (Bacillus subtilis [5]) was 3.72 and the Km (Rhodobacter capsulatus [6]) was 52 µM. The Vmax (Rhodobacter capsulatus [6]) was 0.58 µmol/min/mg, the Stability [7] was “Stable” and the inhibition (Bacillus subtilis [8]) was “inactive”. For the same compound, the inhibition (Escherichia coli [9]) was “tde”.

For `COC1=C(OC)C(=O)C(C)=CC1=O`, the Vmax (microM/min/mg) (Escherichia coli [2]) was 684, the Vmax (microM/min/mg) (Bacillus subtilis [5]) was 2.19 and the Km (Rhodobacter capsulatus [6]) was 75 µM. The Vmax (Rhodobacter capsulatus [6]) was 0.37 µmol/min/mg, the Imax (Bacillus subtilis [10]) was 88% and the inhibition (Bacillus subtilis [8]) was “inactive”.

`C=C(C)[C@H]1Cc2c(ccc3c2O[C@@H]2COc4cc(OC)c(OC)cc4[C@@H]2C3=O)O1` showed an Imax (Rhodobacter capsulatus [11]) of 53%, an Imax (Rhodobacter capsulatus [12]) of 63% and an Imax (Rhodobacter capsulatus [13]) of 68%. For the same compound, the Imax (Rhodobacter capsulatus [14]) was 79%, the Imax (Rhodobacter capsulatus [15]) was 48% and the Imax (Rhodobacter capsulatus [16]) was 53%.

With `COC1=C(OC)C(=O)C(CC=C(C)C)=C(C)C1=O` the Vmax (microM/min/mg) (Escherichia coli [2]) was less than 10, the Vmax (microM/min/mg) (Bacillus subtilis [5]) was 2.52 and the Km (Rhodobacter capsulatus [6]) was 23 µM. The Vmax (Rhodobacter capsulatus [6]) was 0.67 µmol/min/mg, the Imax (Bacillus subtilis [17]) was 90% and the inhibition (Bacillus subtilis [8]) was “inactive”.

For `CC1=CC(=O)C=C(C)C1=O`, the Vmax (microM/min/mg) (Escherichia coli [2]) was 546, the Vmax (microM/min/mg) (Bacillus subtilis [5]) was 3.99 and the Km (Rhodobacter capsulatus [6]) was 100 µM. For the same compound, the Vmax (Rhodobacter capsulatus [6]) was 0.35 µmol/min/mg and the inhibition (Bacillus subtilis [8]) was “inactive”.

For `C/C=C(\C)[C@H](O)[C@H](C)/C=C(C)/C=C/C/C(C)=C/Cc1nc(OC)c(OC)c(O)c1C`, the Imax (Rhodobacter capsulatus [11]) was 71%, the Imax (Rhodobacter capsulatus [12]) was 75% and the Imax (Rhodobacter capsulatus [13]) was 73%. It also gave an Imax (Rhodobacter capsulatus [14]) of 79%, an Imax (Rhodobacter capsulatus [15]) of 68% and an Imax (Rhodobacter capsulatus [16]) of 68%.

For `[N-]=[N+]=NC1=CC(=O)C=CC1=O`, the inhibition (Rhodobacter capsulatus [18]) was “Active” and the inhibition (Rhodobacter capsulatus [19]) was “Active”.

`CC1=CC(=O)C(N=[N+]=[N-])=C(C)C1=O` showed a Vmax (microM/min/mg) (Escherichia coli [2]) of 464, a Vmax (microM/min/mg) (Bacillus subtilis [5]) of 4.72 and a Km (Rhodobacter capsulatus [6]) of 86 µM. For the same compound, the Vmax (Rhodobacter capsulatus [6]) was 0.59 µmol/min/mg, the Stability [7] was “Unstable” and the inhibition (Rhodobacter capsulatus [20]) was “inactive”. For the same compound, the inhibition (Bacillus subtilis [8]) was “inactive”.

With `COC1=C(OC)C(=O)C(CCCCCN=[N+]=[N-])=C(C)C1=O` the inhibition (Rhodobacter capsulatus [1]) was 20%, the inhibition (Rhodobacter capsulatus [21]) was “tde” and the inhibition (Rhodobacter capsulatus [22]) was “inactive”. It also gave a Vmax (microM/min/mg) (Bacillus subtilis [5]) of 2.57, a Km (Rhodobacter capsulatus [6]) of 21 µM and a Vmax (Rhodobacter capsulatus [6]) of 0.35 µmol/min/mg. For the same compound, the inhibition (Bacillus subtilis [8]) was “inactive”.
